This note sets out measurements from ChEMBL document CHEMBL1129953, “Heteroaromatic analogs of 1-[2-(diphenylmethoxy)ethyl]- and 1-[2-[bis(4-fluorophenyl)methoxy]ethyl]-4-(3-phenylpropyl)piperazines (GBR 12935 and GBR 12909) as high-affinity dopamine reuptake inhibitors” (J Med Chem, 1997).

Experiment [1] in a line: Sigma receptor binding was determined by labeling with radioligand [3H](+)-pentazocine on frozen membranes obtained from frozen guinea pig brain.
Experiment [2] has as its target T1, Sodium-dependent dopamine transporter (Rattus norvegicus, UniProt P23977). Description: Reuptake inhibition at the dopamine transporter labeled with radioligand [3H]dopamine on synaptosomes obtained from rat caudate. In kind it is functional, subcellular, Brain. The gist of the method:
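Rat caudate synaptosomes (10% sucrose homogenate, 1000g supernatant). [3H]DA at 5 nM final in Krebs-phosphate buffer pH 7.4 with ascorbic acid and 50 μM pargyline. Incubated 15 min at 25 °C. Nonspecific uptake defined with 1 μM GBR 12909. Filtered over GF/B filters and counted. IC50 reported.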

Experiment [3] deals with T2, Monoamine transporters; serotonin & dopamine (Rattus norvegicus) (UniProt P31652+P23977). The experiment can be described thus: Ratio of binding affinity on SERT with respect to DA. In kind it is protein assay.
T2 sequence (P23977 whole entry, looked up): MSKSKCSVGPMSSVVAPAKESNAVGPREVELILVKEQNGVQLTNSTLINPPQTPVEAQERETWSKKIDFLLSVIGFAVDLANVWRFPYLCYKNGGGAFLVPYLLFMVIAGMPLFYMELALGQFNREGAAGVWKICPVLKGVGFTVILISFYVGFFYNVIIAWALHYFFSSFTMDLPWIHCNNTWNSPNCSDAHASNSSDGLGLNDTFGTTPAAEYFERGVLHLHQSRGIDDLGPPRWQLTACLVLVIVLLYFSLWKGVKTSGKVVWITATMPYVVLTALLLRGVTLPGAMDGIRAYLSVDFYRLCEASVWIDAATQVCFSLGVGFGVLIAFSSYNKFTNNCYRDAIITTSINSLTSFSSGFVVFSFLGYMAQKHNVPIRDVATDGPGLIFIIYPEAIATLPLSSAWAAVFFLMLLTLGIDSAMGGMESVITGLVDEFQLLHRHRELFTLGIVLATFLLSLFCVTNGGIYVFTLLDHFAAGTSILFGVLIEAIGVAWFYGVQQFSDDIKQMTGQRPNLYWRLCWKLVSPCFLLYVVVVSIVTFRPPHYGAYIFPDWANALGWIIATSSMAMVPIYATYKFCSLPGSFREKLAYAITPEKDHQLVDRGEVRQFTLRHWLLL
T2 sequence (P31652 whole entry, looked up): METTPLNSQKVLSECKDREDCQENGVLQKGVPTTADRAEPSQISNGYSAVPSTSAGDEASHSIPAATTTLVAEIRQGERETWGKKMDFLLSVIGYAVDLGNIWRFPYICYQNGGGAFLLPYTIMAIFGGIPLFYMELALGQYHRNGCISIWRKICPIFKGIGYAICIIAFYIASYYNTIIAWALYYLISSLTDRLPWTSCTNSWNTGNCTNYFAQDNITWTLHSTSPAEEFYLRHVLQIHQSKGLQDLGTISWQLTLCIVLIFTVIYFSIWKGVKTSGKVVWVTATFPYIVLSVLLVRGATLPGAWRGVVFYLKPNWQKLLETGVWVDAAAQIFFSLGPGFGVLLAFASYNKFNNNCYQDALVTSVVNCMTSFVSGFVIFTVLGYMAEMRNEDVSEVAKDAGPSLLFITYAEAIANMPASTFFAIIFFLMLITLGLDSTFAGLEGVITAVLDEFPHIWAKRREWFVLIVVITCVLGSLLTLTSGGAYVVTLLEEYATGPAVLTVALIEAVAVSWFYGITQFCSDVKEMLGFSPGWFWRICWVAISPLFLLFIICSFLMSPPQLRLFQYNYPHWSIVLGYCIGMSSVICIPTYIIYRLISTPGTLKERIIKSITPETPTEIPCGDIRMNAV
For experiment [4], the target named is Sodium-dependent dopamine transporter (Rattus norvegicus) (UniProt P23977). The experiment can be described thus: Ratio of reuptake inhibition on DA with respect to binding affinity of DA. It is filed as functional.
Sequence of Sodium-dependent dopamine transporter (Rattus norvegicus) (P23977 whole entry): as the sequence (P23977 whole entry, looked up) above
For experiment [5], the target named is T1, Sodium-dependent dopamine transporter. Description: Reuptake inhibition was determined at the dopamine transporter labeled with radioligand [3H]dopamine in nonstandard conditions on brain membranes obtained from rat. It is filed as functional, Membrane. The essentials:
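Synaptosomes preincubated with drug 60 min at 25 °C in Krebs-phosphate buffer with 1 mg/mL BSA. 5 nM [3H]DA then added for 20 min at 25 °C. Nonspecific uptake defined with 1 μM GBR 12909. Stopped by filtration. Mean ± SD of three independent experiments.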

The target of experiment [6] is T2, Monoamine transporters; serotonin & dopamine (Rattus norvegicus). The experiment can be described thus: Ratio of reuptake inhibition of 5-HT with respect to DA. In kind it is functional.
The target of experiment [7] is T3, Sodium-dependent serotonin transporter (Rattus norvegicus, UniProt P31652). The experiment can be described thus: Binding affinity at the serotonin transporter using [125I]RTI-55 in rat caudate membranes. It is filed as cell membranes. The gist of the method:
(§1)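 Triplicate incubation 18–24 h at 4 °C, then filtration over PEI-presoaked GF/B filters. Eight-point inhibition curves (90–10% of control) give the IC50.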

In experiment [8] the target is T1, Sodium-dependent dopamine transporter. The experiment can be described thus: Binding affinity was determined at the dopamine transporter labeled with radioligand [125 I] RTI-55 in nonstandard conditions. The gist of the method: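 Run on rat caudate synaptosomes in Krebs-phosphate buffer with 1 mg/mL BSA. Drug preincubated 60 min at 25 °C, then 10 pM [125I]RTI-55 added for 20 min at 25 °C. Filtered over PEI-presoaked GF/B filters. Nonspecific binding defined with 1 μM GBR 12909. Mean ± SD of three independent experiments.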

The target is the same in experiment [9]. The experiment can be described thus: Binding affinity at the dopamine transporter using [125I]RTI-55 in rat caudate membranes. It is filed as cell membranes. The essentials:
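[125I]RTI-55 at 0.01 nM (SA 2200 Ci/mmol). […] Incubated in triplicate 18–24 h at 4 °C to equilibrium. Filtered over PEI-presoaked GF/B filters. Eight-point inhibition curves spanning 90% to 10% of control. IC50 reported.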

For experiment [10] the target is unchanged. The experiment can be described thus: Binding affinity was determined at the dopamine transporter labeled with radioligand [125 I] RTI-55. The essentials:
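Incubated in triplicate 18–24 h at 4 °C to equilibrium. Filtered over PEI-presoaked GF/B filters. Eight-point inhibition curves spanning 90% to 10% of control. IC50 reported.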

In experiment [11] the target is T3, Sodium-dependent serotonin transporter. Description: Binding affinity was determined at the Serotonin transporter labeled with radioligand [125 I] RTI-55. The gist of the method:
as §1

Molecules are shown by their SMILES.

T1 sequence (P23977 whole entry): as the sequence (P23977 whole entry, looked up) above
T3 sequence (P31652 whole entry): as the sequence (P31652 whole entry, looked up) above

`c1ccc(CCCN2CCN(CCOC(c3ccccc3)c3ccccc3)CC2)cc1`: in experiment [1], the IC50 turned out to be 17 nM.
Consider `Fc1ccc(C(OCCN2CCN(Cc3cc4ccccc4[nH]3)CC2)c2ccc(F)cc2)cc1`, for which the IC50 amounted to 13 nM in experiment [2]; 1.86 nM in experiment [5]; 119 nM in experiment [7]; 2.94 nM in [8]; 0.7 nM in experiment [9]. The Ratio is 163 in [3], 18.6 in experiment [4] and 39 in [6].
As for `Fc1ccc(C(OCCN2CCN(Cc3cc4ccccc4o3)CC2)c2ccc(F)cc2)cc1`, the IC50 amounted to 18.6 nM in [2]; 12.3 nM in [5]; 286 nM in [7]; 17.8 nM in experiment [8]; 6.4 nM in experiment [9]. Also, the Ratio in experiment [3] turned out to be 45; in [4], 2.9; in [6], 41.
Consider `c1ccc(C(OCCN2CCN(Cc3cc4ccccc4o3)CC2)c2ccccc2)cc1`, for which the IC50 was found to be 22 nM in experiment [2]; 31 nM in experiment [5]; 1890 nM in experiment [7]; 43.6 nM in experiment [8]; 17 nM in [9]. Further, the figures for the Ratio in experiment [3], in experiment [4] and in [6] were 110, 1.3 and 136, respectively.
In the case of `Fc1ccc(C(OCCN2CCN(CCCc3cccs3)CC2)c2ccc(F)cc2)cc1`, the IC50 in experiment [10] is 3.3 nM; in experiment [2], 6.1 nM; in experiment [11] it was 105 nM. Further, the Ratio in experiment [3] amounted to 32; in [4] it was 1.8; in [6] it was 55.
For `Fc1ccc(C(OCCN2CCN(CCCc3cccnc3)CC2)c2ccc(F)cc2)cc1`, the IC50 in [10] worked out at 16 nM; in experiment [2], 20 nM; in experiment [11] it was 2800 nM. The Ratio in experiment [3] turned out to be 175; in experiment [4], 1.3; in experiment [6], 321.
Turning to `c1ccc(C(OCCN2CCN(Cc3cc4ccccc4[nH]3)CC2)c2ccccc2)cc1`, the IC50 in [2] is 8.8 nM; in experiment [5] it was 2.62 nM; in experiment [7], 668 nM; in experiment [8], 2.19 nM; in [9], 1.1 nM. Also, the Ratio in experiment [3] worked out at 619; in experiment [4], 8; in experiment [6], 241.
As to `Fc1ccc(C(OCCN2CCN(CCCc3ccco3)CC2)c2ccc(F)cc2)cc1`, the figures for the IC50 in experiment [10], in experiment [2] and in experiment [11] were 5.9 nM, 7.9 nM and 204 nM, respectively. Besides, the values for the Ratio in experiment [3], in experiment [4] and in experiment [6] were 35, 1.3 and 52, respectively.

Broadly, the IC50 is the concentration that inhibits the measured activity by half. Read a low IC50 as higher potency.
